Reference: ChEMBL document CHEMBL5154719, “Probing Embryonic Development Enables the Discovery of Unique Small-Molecule Bone Morphogenetic Protein Potentiators” (J Med Chem, 2022)
Activity calls are given as the source filed them. The rule behind the calls is not given here.

Experiments:
Embryonic stem cell [1] = assay: Induction of cardiac differentiation in mouse ESC transfected with Myh6-GFP treated for 48 hrs and measured after 3 to 6 days by imaging analysis; type: functional, cell-based; details: time 3-6 day
Method in brief: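 mESC-Myh6-GFP seeded on 0.1% gelatine at 500 cells/well in LIF-free medium to differentiate spontaneously (day 0). Inhibitors given dose-dependently for 48 h over the stated day windows. Medium later changed to complete LIF-free medium. On day 11, cells PFA-fixed and DAPI-stained. GFP+ cardiomyocytes quantified by high-content imaging, normalized to DMSO; mean ± SEM.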

C2C12 [2] = assay: […] of osteoblastogenesis in mouse C2C12 cells assessed as upregulation of Osx gene expression in presence of BMP4 at 1 uM measured after 72 hrs; type: functional, cell-based
Method in brief: (§1)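 C2C12 cells plated at 1 × 10⁵ cells/well and treated with compound (1 μM) plus BMP-4 (7.5 ng/mL) or DMSO for 72 h. RNA isolated and transcripts quantified by qRT-PCR using the ΔΔCp method. Mean of triplicates ± SD, normalized to DMSO.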

C2C12 [3] = assay: […] of osteoblastogenesis in mouse C2C12 cells assessed as upregulation of Alp gene expression in presence of BMP4 at 1 uM measured after 72 hrs; type: functional, cell-based; method in brief: as §1
C2C12 [4] = assay: Potentiation of BMP receptor in BMP-4 stimulated mouse C2C12 cells assessed as decrease in cytoplasmic Smad2 level preincubated for 24 hrs followed by BMP-4 stimulation and measured after 30 mins in presence of […]/BMP by Western blot analysis; type: cell-based; details: filed as activator, time 24.5 hrs
Method in brief: (§2)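 C2C12 cells exposed to compound with TGFβ-2 (10 ng/mL) for 24 h; for nuclear readout, a further 30 min BMP-4 at 2 ng/mL. Cytoplasmic and nuclear fractions isolated in HEPES buffers, pH 7.5, with phosphatase and protease inhibitors. Smads detected by Western blot, luminescence normalized to total protein per lane (trichloroethanol stain), then to DMSO.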

C2C12 [5] = assay: […] of osteoblastogenesis in mouse C2C12 cells assessed as upregulation of Col1a1 gene expression in presence of BMP4 at 1 uM measured after 72 hrs; type: functional, cell-based; method in brief: as §1
C2C12 [6] = assay: […] of osteoblastogenesis in mouse C2C12 cells assessed as upregulation of Ocn gene expression in presence of BMP4 at 1 uM measured after 72 hrs; type: functional, cell-based; method in brief: as §1
C2C12 [7] = assay: Induction of BMP-dependent osteogenesis in mouse C2C12 cells incubated for 72 hrs; type: functional, cell-based
Method in brief: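 C2C12 myoblasts, 2000 cells/well in DMEM with 6% heat-inactivated FBS, grown 16 h; compounds added in triplicate, then BMP-4 at 7.5 ng/mL; 72 h. ALP activity read by luminescence after lysis with CDP-Star substrate, 1 h at room temperature in the dark. Activity with 7.5 ng/mL BMP-4 in DMSO set to 100%. EC50 by curve fitting.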

C2C12 [8] = assay: Potentiation of BMP receptor in mouse C2C12 cells assessed as increase in Id1 gene expression level incubated for 24 hrs by qRT-PCR analysis; details: filed as activator
SAOS-2 = assay: Induction of osteoblastic mineralization in human SAOS-2 cells at 25 nM followed by BMP-4 addition measured after 11 days of osteogenic differentiation; type: functional, cell-based; details: time 11.0 day
Method in brief: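 SaOS-2 cells, 8×10³ cells/well, in osteogenic medium (10 mM β-glycerophosphate, 0.2 mM ascorbic acid, 10 nM dexamethasone) with 2 ng/mL BMP-4 or BMP-2 for 11 days. Medium and compound changed every 3 days; ascorbate refreshed daily; DMSO 0.01% vehicle. Mineralization by von Kossa staining; stained area quantified from at least four images per condition at 100× magnification.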

[9] = Inhibition of DMH-1 induced cardiogenesis in mouse ESC transfected with Myh6-GFP; type: functional, cell-based; details: embryonic stem cell
Method in brief: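 mESC-Myh6-GFP, 500 cells/well on gelatine, LIF-free medium from day 0. On day 3, compounds added (triplicates for IC50) with DMH-1 at 0.5 μM final, 0.2% DMSO, 6% FBS; 24 h. Medium then changed, refreshed days 7 and 9. Day 11: PFA fixation, DAPI stain, automated imaging of GFP intensity and cell count, normalized to DMH-1. Cell count below 70% of DMH-1 flagged as cytotoxic.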

C2C12 [10] = assay: […] of osteoblastogenesis in mouse C2C12 cells assessed as upregulation of Opn gene expression in presence of BMP4 at 1 uM measured after 72 hrs; type: functional, cell-based; method in brief: as §1
C2C12 [11] = assay: […] of osteoblastogenesis in mouse C2C12 cells assessed as upregulation of Runx2 gene expression in presence of BMP4 at 1 uM measured after 72 hrs; type: functional, cell-based; method in brief: as §1
C2C12 [12] = assay: Potentiation of BMP receptor in mouse C2C12 cells assessed as increase in Id2 gene expression level incubated for 24 hrs by qRT-PCR analysis; details: filed as activator
C2C12 [13] = assay: Potentiation of BMP receptor in mouse C2C12 cells assessed as decrease in cytoplasmic Smad2 level incubated for 24 hrs in presence of […]/BMP by Western blot analysis; type: cell-based; details: filed as activator; method in brief: as §2
Embryonic stem cell [14] = assay: Induction of cardiac differentiation in mouse ESC transfected with Myh6-GFP treated for 48 hrs and measured after 4 to 6 days by imaging analysis; type: functional, cell-based; details: time 4-6 day
[15] = Induction of alkaline phosphatase activation in mouse C2C12 cells assessed as fold increase incubated in presence of 50 ng/ml BMP4 at 1 uM relative to BMP4 alone; type: functional
[16] = target: Glycogen synthase kinase-3 beta (Homo sapiens, UniProt P49841); assay: Inhibition of GSK3beta (unknown origin)
Sequence of Glycogen synthase kinase-3 beta (P49841 whole entry): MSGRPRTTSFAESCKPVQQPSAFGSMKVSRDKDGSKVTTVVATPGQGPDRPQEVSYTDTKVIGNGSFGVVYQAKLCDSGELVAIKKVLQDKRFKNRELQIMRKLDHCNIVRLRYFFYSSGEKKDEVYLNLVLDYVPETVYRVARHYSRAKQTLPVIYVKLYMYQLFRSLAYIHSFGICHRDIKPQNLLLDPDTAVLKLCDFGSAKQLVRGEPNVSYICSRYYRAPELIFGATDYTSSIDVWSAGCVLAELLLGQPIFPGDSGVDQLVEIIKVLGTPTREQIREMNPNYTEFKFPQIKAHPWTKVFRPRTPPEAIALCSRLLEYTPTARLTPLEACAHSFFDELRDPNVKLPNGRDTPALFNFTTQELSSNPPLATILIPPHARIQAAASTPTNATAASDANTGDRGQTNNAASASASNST

c1cc(-c2cnn3cc(-c4ccc(OCCN5CCCCC5)cc4)cnc23)ccn1
Activity (Embryonic stem cell [1]): Active

O=c1c(-c2ccc(C(F)(F)F)cc2)c(-n2cncn2)oc2ccccc12
Activity (C2C12 [2]): Active
Activity (C2C12 [3]): Active
Activity (C2C12 [4]): Active
Activity (C2C12 [5]): Active
Activity (C2C12 [6]): Active
Activity (C2C12 [7]): Active
Activity (C2C12 [8]): Active
Activity (SAOS-2): Active
IC50 [9]: 200 nM
Activity (C2C12 [10]): Active
Activity (C2C12 [11]): Active
Activity (C2C12 [12]): Active
Activity (C2C12 [13]): Active

NC(=O)c1ccc(-c2nc(-c3ccccn3)c(-c3ccc4c(c3)OCO4)[nH]2)cc1
Activity (Embryonic stem cell [14]): Active

Cc1cc(Nc2cc(Cl)nc(Oc3ccc([N+](=O)[O-])cc3)n2)n[nH]1
Activity (C2C12 [7]): Active
IC50 [9]: 200 nM
fold change (FC) [15]: 2
IC50 [16]: 2 nM
